The record followed here is ChEMBL document CHEMBL1155337, “N-substituted bis-C-alkyloxadiazolones as dual effectors: efficient intermediates to amidoximes or amidines and prodrug candidates of potent antimalarials” (Bioorg Med Chem Lett, 2009).

Active and inactive are the calls of the source. The calls are words filed in the database; no cut-off is given here.

In series [1] the test system is Plasmodium vinckei petteri. As to the kind of experiment: Antimalarial activity against Plasmodium vinckei petteri 279BY infected in Swiss mice (Mus musculus) assessed as reduction in parasitaemia level at 5 mg/kg, intraperitoneally relative to control. It counts as functional. The conditions noted are these: route intraperitoneal. More on the design: scale not given: the % may be the effect or the level left. In outline:
(§1)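 Female Swiss mice were infected with P. vinckei petteri 279BY on day 0. Compound was given intraperitoneally or orally once daily for four consecutive days (days 1–4 post infection). Three doses were tested per compound, with 3 mice per dose. Parasitemia was monitored against untreated control, and cleared animals were followed 28 days for recrudescence. ED50 was derived from the dose series.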

For series [2], the system named is Plasmodium vinckei petteri. Description: Antimalarial activity against Plasmodium vinckei petteri 279BY infected in Swiss mice (Mus musculus) assessed as reduction in parasitaemia level at 180 mg, perorally relative to control. Type of series: functional. More on the design: scale not given: the % may be the effect or the level left. In outline:
as §1

The test system of series [3] is Plasmodium vinckei petteri. As to the kind of experiment: Antimalarial activity against Plasmodium vinckei petteri 279BY infected peroral daily dosed Swiss mice (Mus musculus) assessed as reduction in parasitaemia level measured after 4 days. It counts as functional. To be noted: po, 96 h. In short, it runs like this:
as §1

Series [4] deals with Plasmodium vinckei petteri. As to the kind of experiment: Antimalarial activity against Plasmodium vinckei petteri 279BY infected in Swiss mice (Mus musculus) assessed as reduction in parasitaemia level at 10 mg/kg, intraperitoneal measured after 4 days. Type of series: functional. The conditions noted are these: ip, 96 h. In short, it runs like this:
as §1

For series [5], the system named is Plasmodium falciparum. Description: Antimalarial activity against chloroquine-sensitive Plasmodium falciparum Nigerian. It counts as functional, organism-based. In short, it runs like this: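 In vitro IC50 values are means of at least two independent experiments, each run in duplicate.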
For series [6], the system named is Plasmodium vinckei petteri. As to the kind of experiment: Antimalarial activity against Plasmodium vinckei petteri 279BY infected in Swiss mice (Mus musculus) at 10 mg/kg, intraperitoneal after 4 days. Type of series: functional, organism-based. Further details: dose 10 mg/kg. In short, it runs like this:
as §1

The test system of series [7] is Mus musculus. Description: Toxicity in Plasmodium vinckei petteri 279BY infected Swiss mice (Mus musculus) at 5 mg/kg, intraperitoneally. It counts as organism-based. Further details: dose 5 mg/kg, route intraperitoneal. To be noted: in vivo, ip.
For series [8], the system named is Plasmodium vinckei petteri. As to the kind of experiment: Antimalarial activity against Plasmodium vinckei petteri 279BY infected intraperitoneally daily dosed Swiss mice (Mus musculus) assessed as reduction in parasitaemia after 28 days. It counts as functional. To be noted: ip, 672 h. In outline: as §1
For series [9], the system named is Mus musculus. As to the kind of experiment: Toxicity in Plasmodium vinckei petteri 279BY infected Swiss mice (Mus musculus) at >10 mg/kg, intraperitoneally. It counts as organism-based. The conditions noted are these: in vivo, ip.
Series [10] deals with Plasmodium vinckei petteri. Description: Antimalarial activity against Plasmodium vinckei petteri 279BY infected in Swiss mice (Mus musculus) assessed as reduction in parasitaemia level at 90 mg/kg, perorally relative to control. To be noted: route oral. More on the design: scale not given: the % may be the effect or the level left. Type of series: functional. In outline: as §1

`CCN/C(CCCCCCCCCCCC/C(=N/O)NCC)=N\O`: the Activity in series [1] worked out at 76%; in series [2] it was 20%. For the same molecule, the results for the ED50 in series [3] and in series [4] were > 180 mg/kg and 3.1 mg/kg, respectively. The 50% inhibitory concentration (IC50) (as a rule, the concentration needed to halve the response being measured) in series [5] turned out to be 6200 nM.

Regarding `Cl.Cl.N=C(CCCCCCCCCCCCC(=N)NCc1ccccc1)NCc1ccccc1`, the 50% effective dose (ED50) (usually the dose at which the effect has come halfway, by size or by number of responders) in series [3] is > 90 mg/kg; in series [4], > 20 mg/kg. The molecule further gave a half-inhibitory concentration (IC50) in series [5] of 4.6 nM. Besides, in [6], the outcome was inactive.

On to `CN/C(CCCCCCCCCCCC/C(=N/O)NC)=N\O`, for which the Activity result in [7] is “Toxic”; in series [1] it was 44%. For the same molecule, the ED50 in [3] is > 180 mg/kg. Besides, 10100 nM corresponded to half-maximal inhibition in [5] (IC50).

On to `COCCN/C(CCCCCCCCCCCC/C(=N/O)NCCOC)=N\O`, for which the Activity result in [7] is reported as “Toxic”; in series [1] it was 33%; in series [2], 16%. Further, in series [3], the ED50 was > 180 mg/kg. In series [5], this molecule registered an IC50 of 2950 nM.

Regarding `Cn1c(CCCCCCCCCCCCc2noc(=O)n2C)noc1=O`, the ED50 in [3] was > 45 mg/kg; in series [4] it was > 20 mg/kg.

With `Cl.Cl.N=C(N)CCCCCCCCCCCCC(=N)N`, the ED50 is > 100 mg/kg in [3] and > 10 mg/kg in series [4]. Moreover, in series [6], the result was inactive.

`N/C(CCCCCCCCCCCC/C(N)=N/O)=N\O`: the 50% effective dose (ED50) in series [3] came to 120 mg/kg.

Take `CCn1c(CCCCCCCCCCCCc2noc(=O)n2CC)noc1=O`: the ED50 in series [3] is > 20 mg/kg; in [4], > 10 mg/kg. In series [5], this molecule returned an IC50 of 10000 nM.

Take `COCCNC(=N)CCCCCCCCCCCCC(=N)NCCOC.Cl.Cl`: the results for the ED50 in series [3], in series [8] and in series [4] were > 90 mg/kg, 8 mg/kg and 8 mg/kg, respectively. For the same molecule, the 50% inhibitory concentration (IC50) in [5] is 9.2 nM.

For the molecule `O=c1onc(CCCCCCCCCCCCc2noc(=O)n2Cc2ccccc2)n1Cc1ccccc1`, the ED50 in series [3] was > 90 mg/kg; in series [4], > 20 mg/kg. In series [5], this molecule displayed an IC50 of 4950 nM.

For the molecule `CNC(=N)CCCCCCCCCCCCC(=N)NC.Cl.Cl`, the 50% effective dose (ED50) in series [3] is > 180 mg/kg. Besides, the Activity result in series [9] was “Toxic”. In addition, in series [5], the IC50 was 14.4 nM. Besides, the outcome in series [6] was inactive.

Regarding `Cc1c(CCO)sc[n+]1CCCCCCCCCCCC[n+]1csc(CCO)c1C.[Br-].[Br-]` [ALBITIAZOLIUM BROMIDE], the values for the ED50 in series [3] and in [4] were 13 mg/kg and 0.2 mg/kg, respectively.

On to `O=c1[nH]c(CCCCCCCCCCCCc2noc(=O)[nH]2)no1`, for which the ED50 in [3] was 100 mg/kg; in series [4] it was > 20 mg/kg.

Take `O/N=C(/CCCCCCCCCCCC/C(=N/O)NCc1ccccc1)NCc1ccccc1`: the ED50 was > 90 mg/kg in series [3] and > 20 mg/kg in series [4]. In [5], this molecule registered an IC50 of 1040 nM.

Take `CCNC(=N)CCCCCCCCCCCCC(=N)NCC.Cl.Cl`: the figures for the ED50 in series [3], in [8] and in [4] were > 180 mg/kg, 6.3 mg/kg and 6.3 mg/kg, respectively. Besides, in series [5], the IC50 turned out to be 9.4 nM.

Take `COCCn1c(CCCCCCCCCCCCc2noc(=O)n2CCOC)noc1=O`: the Activity in series [10] was 50%. In addition, the ED50 is 90 mg/kg in series [3] and > 20 mg/kg in series [4]. The same molecule showed a half-inhibitory concentration (IC50) in series [5] of 6450 nM.
